In brackets after ≈: the same amount, converted by molar mass. Activity calls are given as the source filed them. No cut-off for these calls is given here. Some results are limits rather than exact numbers.

Data set [1] is described as follows: Solubility of compound in 0.1 M phosphate buffer at pH 7.4 at 25 degC after 24 hrs. In kind it is physicochemical. The method, boiled down: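 Solid sample shaken 24 h in 0.1 M phosphate buffer, pH 7.4, 25 °C.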
Data set [2] in a line: Unbound fraction in human plasma by equilibrium dialysis. Type of data set: ADME, cell-free. The method, boiled down:
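Human plasma, compound added from DMSO stock; fraction unbound (fu%) by equilibrium dialysis.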

In data set [3] the target is T1, N-lysine methyltransferase SMYD2 (Homo sapiens, UniProt Q9NRG4). Briefly: Inhibition of SMYD2 (unknown origin).
Data set [4] concerns the target T1, N-lysine methyltransferase SMYD2. Briefly: Inhibition of SMYD2 (unknown origin) expressed in human U2OS cells assessed as reduction in monomethylated p53 levels incubated for 24 hrs by immunofluorescence assay. In kind it is cell-based. The method in brief:
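U2OS plated 8,000 cells/well, transfected (Fugene) with FLAG-tagged wild-type SMYD2 construct. Compound from DMSO in media (final DMSO 0.2%), 24 h. Cells PFA-fixed, stained with anti-FLAG (1:800), polyclonal anti-monomethyl p53 K370 peptide antibody (1:1000) and DAPI, then imaged. IC50 from fluorescent intensity per cell for methylation; DAPI count gave the cell-count IC50.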

The nature of data set [5]: Intrinsic clearance in human liver microsomes. In kind it is ADME, Microsome. The following applies: read-out: CLH. On the technique in general: Liver microsomes are vesicles of endoplasmic reticulum, rich in cytochrome P450 enzymes.
Data set [6] addresses T1, N-lysine methyltransferase SMYD2. Put plainly: Ratio of IC50 for SMYD2 (unknown origin) to IC50 for inhibition of SMYD2 (unknown origin) expressed in human U2OS cells. Type of data set: cell-based.
The subject of data set [7] is HCT-116. Briefly: Antiproliferative activity against human HCT-116 cells contains wild-type p53 gene assessed as reduction in cell viability at 0.03 to 30 uM incubated for 72 hrs by Alamar blue based assay. The following applies: dose 0.03-30 µM. In kind it is functional. The method, boiled down:
(§1)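 Matched p53 wild-type/deficient pairs (HCT116 p53+/+ and p53-/-; RKO-neo and RKO-E6a) seeded in triplicate, attached overnight. Media replaced with DMSO control or compound media, 0.03 to 30 µM, 72 h. Viability read as fluorescence after AlamarBlue incubation. Triplicate in two separate experiments; mean ±SEM.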
(Alamar Blue is a resazurin reagent that responds to reducing activity.)

The test system of data set [8] is HCT-116. Briefly: Antiproliferative activity against human HCT-116 cells deficient in p53 gene assessed as reduction in cell viability at 0.03 to 30 uM incubated for 72 hrs by Alamar blue based assay. Type of data set: functional. The conditions noted are these: dose 0.03-30 µM. The method in brief:
as §1

In the next data set the test system is RKO. Put plainly: Antiproliferative activity against human RKO cells assessed as reduction in cell viability at 0.03 to 30 uM incubated for 72 hrs by Alamar blue based assay. In kind it is functional. The following applies: dose 0.03-30 µM. The method in brief:
as §1

A further data set concerns RKOE6. Put plainly: Antiproliferative activity against human RKOE6 cells assessed as reduction in cell viability at 0.03 to 30 uM incubated for 72 hrs by Alamar blue based assay. The conditions noted are these: dose 0.03-30 µM. Type of data set: functional. The method, boiled down:
as §1

T1 sequence (Q9NRG4 whole entry): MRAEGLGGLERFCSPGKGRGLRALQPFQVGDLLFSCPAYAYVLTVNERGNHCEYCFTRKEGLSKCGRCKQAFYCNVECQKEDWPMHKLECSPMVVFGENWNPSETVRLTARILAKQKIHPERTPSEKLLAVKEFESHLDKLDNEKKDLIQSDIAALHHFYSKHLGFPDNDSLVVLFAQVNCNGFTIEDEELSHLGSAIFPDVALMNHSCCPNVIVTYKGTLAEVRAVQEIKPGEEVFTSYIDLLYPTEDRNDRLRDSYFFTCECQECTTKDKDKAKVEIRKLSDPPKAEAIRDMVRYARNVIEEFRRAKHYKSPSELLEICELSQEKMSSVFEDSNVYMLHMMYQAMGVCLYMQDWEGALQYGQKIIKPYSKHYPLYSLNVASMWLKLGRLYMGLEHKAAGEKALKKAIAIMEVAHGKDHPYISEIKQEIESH

For orientation: solubility means how much of the substance goes into solution per volume. As usually defined, the fraction unbound is the share of the substance not bound to proteins or other matrix. A word on the IC50: it is the concentration that gives 50% inhibition. Broadly, the EC50 is the concentration giving half of the maximal effect. `N#Cc1cc(C(=O)NCCCN2CCCC2)cc(-c2ccccc2N2CCN(CCc3ccc(Cl)c(Cl)c3)CC2)c1`: the solubility at 24 h in data set [1] is 34 µM (≈ 20.1 µg/mL). Moreover, the fraction unbound in [2] was less than 0.01. In addition, the concentration for half-maximal inhibition (IC50) was 0.138 µM in [3] and 0.67 µM in data set [4]. Further, the EC50 in data set [4] was 0.425 µM. In [5], the microsomal CLint worked out at 73 µL/min/mg. In [6], the Ratio IC50 was more than 2. For the same molecule, the result in the data set on HCT-116 [7], in the data set on HCT-116 [8], in the data set with RKO and in the data set on RKOE6 was Active.

Values taken from ChEMBL document CHEMBL4680102, “Design, Synthesis, and Biological Activity of Substrate Competitive SMYD2 Inhibitors” (J Med Chem, 2016).
